Results as given in ChEMBL document CHEMBL1149320, “New class of corticotropin-releasing factor (CRF) antagonists: small peptides having high binding affinity for CRF receptor” (J Med Chem, 2004).
Bridge positions count the residues as written; N and C are the ends. Square brackets hold non-standard residues; d marks the D form. Peptide text beside a SMILES is read from it. ξ: configuration not given here. Cha = N[C@@H](CC1CCCCC1)C(=O)O; ξR = N=C(N)NCCCC(N)C(=O)O; Nle = CCCC[C@H](N)C(=O)O

Target: T1, Corticotropin-releasing factor receptor 1 (Homo sapiens, UniProt P34998)
T1 sequence (P34998 whole entry): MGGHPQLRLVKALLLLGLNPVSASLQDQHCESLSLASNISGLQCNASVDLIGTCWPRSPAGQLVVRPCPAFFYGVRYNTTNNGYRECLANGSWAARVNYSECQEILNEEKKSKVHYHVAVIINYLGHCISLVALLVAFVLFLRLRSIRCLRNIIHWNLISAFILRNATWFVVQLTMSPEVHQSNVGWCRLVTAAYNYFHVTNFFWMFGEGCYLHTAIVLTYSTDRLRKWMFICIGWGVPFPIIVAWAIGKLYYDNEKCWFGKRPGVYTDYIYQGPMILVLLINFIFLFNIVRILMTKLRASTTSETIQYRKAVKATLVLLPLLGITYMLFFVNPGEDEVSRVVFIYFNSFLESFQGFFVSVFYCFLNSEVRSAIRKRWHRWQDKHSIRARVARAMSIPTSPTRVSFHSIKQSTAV
Experiment: Binding affinity at human CRF1 receptor (CRFR1) on HeLA cell membranes.
Assay type: cell-based
In short: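 Membranes from HeLa cells transfected with a plasmid encoding human CRFR1, precoupled to WGA scintillation proximity beads. Bead-bound radioactivity counted by scintillation. Ki reported; curves from three determinations, each in duplicate.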

Structure (SMILES)	Ki (hela) [nM]	Ki [nM]
CCCC[C@H](NC(=O)[C@H](CC(C)C)NC(=O)[C@H](CCCCN)NC(=O)[C@H](CCCN=C(N)N)NC(=O)[C@H](CC(N)=O)NC(=O)[C@@H]1CCCCNC(=O)CC[C@H](NC(C)=O)C(=O)N[C@H](C)C(=O)N[C@@H](Cc2ccccc2)C(=O)N1)C(=O)N[C@@H](CCC(=O)O)C(=O)N[C@H](C(=O)N[C@H](C(N)=O)[C@@H](C)CC)[C@@H](C)CC	> 1000	–
CCCC[C@H](NC(=O)[C@H](CC(C)C)NC(=O)[C@H](CCCCN)NC(=O)[C@H](CCCNC(=N)N)NC(=O)[C@H](CC(C)C)NC(=O)[C@@H]1CCCCNC(=O)CC[C@H](NC(C)=O)C(=O)N[C@@H](C)C(=O)N[C@@H](CC(C)C)C(=O)N1)C(=O)N[C@@H](CCC(=O)O)C(=O)N[C@H](C(=O)N[C@H](C(N)=O)[C@@H](C)CC)[C@@H](C)CC (Ac-EALKLRKL[Nle]EII-NH2; lactam 1-4)	48.9	–
CC[C@H](C)[C@H](NC(=O)[C@@H](NC(=O)[C@H](CC(=O)O)NC(=O)[C@H](CC1CCCCC1)NC(=O)[C@H](CC(C)C)NC(=O)[C@H](CCCCN)NC(=O)[C@H](CCCNC(=N)N)NC(=O)[C@H](CC(N)=O)NC(=O)[C@@H]1CCCCNC(=O)CC[C@H](NC(C)=O)C(=O)N[C@@H](C)C(=O)N[C@@H](CCC(=O)O)C(=O)N1)[C@@H](C)CC)C(N)=O (Ac-EAEKNRKL[Cha]DII-NH2; lactam 1-4)	5.5	–
CC[C@H](C)[C@H](NC(=O)[C@@H](NC(=O)[C@H](CC(=O)O)NC(=O)[C@H](CC1CCCCC1)NC(=O)[C@H](CC(C)C)NC(=O)[C@H](CCCCN)NC(=O)[C@H](CCCNC(=N)N)NC(=O)[C@H](CC(C)C)NC(=O)[C@@H]1CCCCNC(=O)CC[C@H](NC(C)=O)C(=O)N[C@H](C)C(=O)N[C@@H](CCC(=O)O)C(=O)N1)[C@@H](C)CC)C(N)=O	3.1	–

Continued, values first:

Ki (hela) [nM]	Ki [nM]	Structure (SMILES)
44.8	–	CCCC[C@H](NC(=O)[C@H](CC(C)C)NC(=O)[C@H](CCCCN)NC(=O)C(CCCN=C(N)N)NC(=O)[C@H](CC(N)=O)NC(=O)[C@@H]1CCCCNC(=O)CC[C@H](NC(C)=O)C(=O)N[C@@H](C)C(=O)N[C@@H](CCCCN)C(=O)N1)C(=O)N[C@@H](CCC(=O)O)C(=O)N[C@H](C(=O)N[C@H](C(N)=O)[C@@H](C)CC)[C@@H](C)CC (some centres undefined) (Ac-EAKKN[ξR]KL[Nle]EII-NH2; lactam 1-4)
–	> 1000	CCCC[C@H](NC(=O)[C@H](CC(C)C)NC(=O)[C@H](CCCCN)NC(=O)[C@H](CCCN=C(N)N)NC(=O)[C@H](CCC(N)=O)NC(=O)[C@@H]1CCCCNC(=O)CC[C@H](NC(C)=O)C(=O)N[C@@H](C)C(=O)N[C@@H](Cc2c[nH]cn2)C(=O)N1)C(=O)N[C@@H](CCC(=O)O)C(=O)N[C@H](C(=O)N[C@H](C(N)=O)[C@@H](C)CC)[C@@H](C)CC (Ac-EAHKQRKL[Nle]EII-NH2; lactam 1-4)
–	> 1000	CCCC[C@H](NC(=O)[C@H](CC(C)C)NC(=O)[C@H](CCCCN)NC(=O)[C@H](CCCN=C(N)N)NC(=O)[C@H](CC(N)=O)NC(=O)[C@@H]1CCCCNC(=O)CC[C@H](NC(C)=O)C(=O)N[C@@H](CC(=O)O)C(=O)N[C@@H](Cc2c[nH]cn2)C(=O)N1)C(=O)N[C@@H](CCC(=O)O)C(=O)N[C@H](C(=O)N[C@H](C(N)=O)[C@@H](C)CC)[C@@H](C)CC (Ac-EDHKNRKL[Nle]EII-NH2; lactam 1-4)
–	> 1000	CCCC[C@H](NC(=O)[C@H](CC(C)C)NC(=O)[C@H](CCCCN)NC(=O)[C@H](CCCN=C(N)N)NC(=O)[C@H](CC(C)C)NC(=O)[C@@H]1CCCCNC(=O)CC[C@H](NC(C)=O)C(=O)N[C@@H](C)C(=O)N[C@@H](Cc2c[nH]cn2)C(=O)N1)C(=O)N[C@@H](CCC(=O)O)C(=O)N[C@H](C(=O)N[C@H](C(N)=O)[C@@H](C)CC)[C@@H](C)CC (Ac-EAHKLRKL[Nle]EII-NH2; lactam 1-4)
–	> 1000	CCCC[C@H](NC(=O)[C@H](CC(C)C)NC(=O)[C@H](CCCCN)NC(=O)[C@H](CCCN=C(N)N)NC(=O)[C@H](CC(=O)O)NC(=O)[C@@H]1CCCCNC(=O)CC[C@H](NC(C)=O)C(=O)N[C@@H](C)C(=O)N[C@@H](Cc2c[nH]cn2)C(=O)N1)C(=O)N[C@@H](CCC(=O)O)C(=O)N[C@H](C(=O)N[C@H](C(N)=O)[C@@H](C)CC)[C@@H](C)CC (Ac-EAHKDRKL[Nle]EII-NH2; lactam 1-4)
